Measured values from different studies.
Protocols differ between the studies behind these lines.
Target: Phosphatidylinositol 4,5-bisphosphate 3-kinase catalytic subunit delta isoform (PIK3CD, Homo sapiens, UniProt O00329)
One construct used (O00329 1-1044): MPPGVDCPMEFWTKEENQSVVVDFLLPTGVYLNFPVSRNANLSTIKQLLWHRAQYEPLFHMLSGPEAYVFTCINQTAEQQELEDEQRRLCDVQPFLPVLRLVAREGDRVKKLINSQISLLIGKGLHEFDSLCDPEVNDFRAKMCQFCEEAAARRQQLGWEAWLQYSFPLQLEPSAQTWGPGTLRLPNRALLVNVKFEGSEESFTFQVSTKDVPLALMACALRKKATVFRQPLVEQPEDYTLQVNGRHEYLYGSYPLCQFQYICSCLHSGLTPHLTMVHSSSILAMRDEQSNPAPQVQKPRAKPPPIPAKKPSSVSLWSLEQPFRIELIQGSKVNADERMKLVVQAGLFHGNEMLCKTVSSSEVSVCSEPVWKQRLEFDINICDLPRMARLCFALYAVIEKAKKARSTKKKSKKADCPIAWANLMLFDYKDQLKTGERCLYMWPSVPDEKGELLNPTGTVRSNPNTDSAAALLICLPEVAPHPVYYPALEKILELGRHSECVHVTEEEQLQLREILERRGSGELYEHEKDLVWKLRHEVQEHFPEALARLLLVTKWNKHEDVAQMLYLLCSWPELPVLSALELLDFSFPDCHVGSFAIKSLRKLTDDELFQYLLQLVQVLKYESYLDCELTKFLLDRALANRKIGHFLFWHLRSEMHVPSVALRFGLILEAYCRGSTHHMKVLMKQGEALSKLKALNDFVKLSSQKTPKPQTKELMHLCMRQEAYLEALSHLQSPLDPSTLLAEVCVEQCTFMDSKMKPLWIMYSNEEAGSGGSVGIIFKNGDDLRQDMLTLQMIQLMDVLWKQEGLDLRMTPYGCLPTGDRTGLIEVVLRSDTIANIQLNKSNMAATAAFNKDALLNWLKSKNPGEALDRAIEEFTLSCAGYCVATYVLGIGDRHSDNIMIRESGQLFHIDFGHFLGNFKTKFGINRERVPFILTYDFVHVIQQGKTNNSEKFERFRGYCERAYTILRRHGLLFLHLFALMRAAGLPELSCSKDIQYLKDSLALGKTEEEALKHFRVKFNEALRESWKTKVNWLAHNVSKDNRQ

CC(C)(O)c1cncc(-c2nc3ccc(F)cc3n2C2CC2)c1 — remaining binding (cell-free assay; competition with immobilised ligand; 1 µM): 100%
CS(=O)(=O)Nc1cc(-c2ccc3ncnc(Nc4ccc(F)c(Cl)c4)c3c2)cnc1Cl — inhibition (enzyme activity; inhibitor; FRET; 10 µM): 90 to 100%
CO[C@@H](C)c1c(Nc2ccc([C@@H](N(C)C(=O)C3CCS(=O)(=O)CC3)C(F)(F)F)cc2)cnc2cc(Cl)nn12 — remaining binding (cell-free assay; competition with immobilised ligand; 1 µM): 87%
CC(C)CCn1c(SCC(=O)Nc2ccccc2C(F)(F)F)nc2nccnc2c1=O — inhibition (enzyme activity; inhibitor; 10 µM): < 20%
CN(CCCC(F)(F)F)c1nccc(-c2cnn3ncccc23)n1 — remaining binding (binding; 1 µM): 100%
Cc1ccc(C(=O)NCc2ccsc2)cc1C#Cc1cn(C(C)C)c2ncnc(N)c12 — activity vs control (enzyme activity; inhibitor; 1 µM): 98%
Cc1ccc(C(=O)Nc2ccc(CN3CCN(C)CC3)c(C(F)(F)F)c2)cc1C#Cc1cnc2cccnn12 — remaining activity (enzyme activity; inhibitor; 23.5 nM): 83%
O=C(CSc1nc2nccnc2c(=O)n1CCc1ccccc1)Nc1ccccc1 — inhibition (enzyme activity; inhibitor; 10 µM): < 20%
Nc1ncnc2occ(-c3ccc(NC(=O)Nc4cc(C(F)(F)F)ccc4F)cc3)c12 — remaining signal (cell-free assay; inhibitor; 20 µM): 69%
